# Results taken from ChEMBL document CHEMBL1149395, “Beta-substituted cyclohexanecarboxamide: a nonpeptidic framework for the design of potent inhibitors of cathepsin K” (J Med Chem, 2006).
# What was measured:
# Cathepsin K [1] = molecular target: Cathepsin K (Homo sapiens, UniProt P43235); experiment: Inhibitory activity against humanized rabbit Cathepsin K
# [2] = molecular target: Cathepsin (L and K) (Homo sapiens) (UniProt P43235+P07711); experiment: Selectivity for Cathepsin L over Cathepsin K; format: protein assay
# Cathepsin K [3] = molecular target: T1, Cathepsin K (Homo sapiens, UniProt P43235); experiment: Inhibitory activity against human Cathepsin K
# T1 sequence (P43235 whole entry): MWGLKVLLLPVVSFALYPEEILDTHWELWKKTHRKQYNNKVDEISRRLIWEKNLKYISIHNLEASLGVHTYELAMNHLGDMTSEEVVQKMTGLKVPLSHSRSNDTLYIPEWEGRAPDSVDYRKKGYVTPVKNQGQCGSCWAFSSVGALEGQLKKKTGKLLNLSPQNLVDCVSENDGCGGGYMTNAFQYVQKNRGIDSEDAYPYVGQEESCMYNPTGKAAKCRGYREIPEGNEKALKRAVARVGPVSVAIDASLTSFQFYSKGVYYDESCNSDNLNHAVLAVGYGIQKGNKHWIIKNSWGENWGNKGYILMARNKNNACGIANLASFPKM
# [4] = molecular target: Cathepsin (S and K) (Homo sapiens) (UniProt P25774+P43235); experiment: Selectivity for Cathepsin S over Cathepsin K; format: protein assay
# [5] = molecular target: Cathepsin (B and K) (Homo sapiens) (UniProt P43235+P07858); experiment: Selectivity for Cathepsin B over Cathepsin K; format: protein assay
# [6] = Half life in rat at 1 mL/kg, iv; conditions: Sprague-Dawley, in vivo
# [7] = Plasma clearance in rat at 1 mL/kg, iv; conditions: Sprague-Dawley
# [8] = Oral bioavailability in dogs at 5 mL/kg, po; format: ADME, organism-based, Canis lupus familiaris; conditions: dog, in vivo
# How it was run: (§1)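 Single compounds given orally as suspensions in 1% methocel to animals fasted overnight, dosed in the morning. Oral dosing volumes were 10 mL/kg for rats, 5 mL/kg for dogs and 1 mL/kg for monkeys. Intravenous comparison dosing went via the jugular vein in PEG-200/H₂O (3:2) at 1 mL/kg. Plasma was sampled at regular intervals, precipitated with 1.5 volumes of acetonitrile, centrifuged and analysed by LC-MS.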
# [9] = Half life in squirrel monkey at 1 mL/kg, po; format: ADME, organism-based, Saimiri sciureus; conditions: in vivo; how it was run: as §1
# [10] = Half life in rat at 10 mL/kg, po; format: ADME, organism-based; conditions: Sprague-Dawley, in vivo; how it was run: as §1
# Cathepsin K [11] = molecular target: T2, Cathepsin K (Oryctolagus cuniculus, UniProt P43236); experiment: Inhibitory activity against rabbit Cathepsin K
# T2 sequence (P43236 whole entry): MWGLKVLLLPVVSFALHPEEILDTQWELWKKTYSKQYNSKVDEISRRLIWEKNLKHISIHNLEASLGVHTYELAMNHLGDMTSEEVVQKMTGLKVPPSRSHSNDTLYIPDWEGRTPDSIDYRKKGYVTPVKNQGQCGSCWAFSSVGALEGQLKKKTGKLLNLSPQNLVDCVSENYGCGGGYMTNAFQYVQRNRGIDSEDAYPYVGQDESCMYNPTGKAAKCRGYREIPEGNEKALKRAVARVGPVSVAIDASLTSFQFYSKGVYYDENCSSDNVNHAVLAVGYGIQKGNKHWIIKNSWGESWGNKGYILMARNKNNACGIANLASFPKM
# [12] = Plasma clearance in dog at 5 mL/kg, po; format: ADME, organism-based, Canis lupus familiaris; how it was run: as §1
# [13] = Plasma clearance in squirrel monkey at 1 mL/kg, po; format: ADME, organism-based, Saimiri sciureus; how it was run: as §1
# Oryctolagus cuniculus = species: Oryctolagus cuniculus; experiment: Effect on degradation of collagen in bovine bone by rabbit osteoclast; format: functional
# [14] = Plasma clearance in rat at 10 mL/kg, po; format: ADME, organism-based; conditions: Sprague-Dawley; how it was run: as §1
# [15] = Oral bioavailability in squirrel monkey at 1 mL/kg, po; format: ADME, organism-based, Saimiri sciureus; conditions: in vivo; how it was run: as §1
# [16] = Half life in dog at 5 mL/kg, po; format: ADME, organism-based, Canis lupus familiaris; conditions: in vivo; how it was run: as §1
# [17] = Oral bioavailability in rats at 10 mL/kg, po; format: ADME, organism-based; conditions: Sprague-Dawley, rat, in vivo; how it was run: as §1
SMILES,IC50 (Cathepsin K [1]),Selectivity ratio [2],Selectivity ratio [4],Selectivity ratio [5],other results
N#CCNC(=O)[C@@H]1CCCC[C@H]1CSc1cccc(O)c1,0.33 µM,,,,
N#CCNC(=O)[C@@H]1CCCC[C@H]1CSc1cc(Cl)ccc1Cl (racemic),0.15 µM,,,,
N#CCNC(=O)[C@@H]1CCCC[C@H]1CSc1cccc(F)c1 (racemic),0.35 µM,,,,
N#CCNC(=O)[C@@H]1CCCC[C@H]1CSc1cccc(N)c1 (racemic),0.7 µM,,,,
N#CCNC(=O)[C@@H]1CCCC[C@H]1CSc1ncc[nH]1 (relative stereo),0.41 µM,,,,
N#CCNC(=O)[C@@H]1CCCC[C@H]1CSc1ncccn1 (racemic),0.99 µM,,,,
N#CCNC(=O)[C@@H]1CCCC[C@H]1CSc1ccccc1 (racemic),0.172 µM,150,28,31,IC50 (Cathepsin K [3]): 0.14 µM
N#CCNC(=O)[C@@H]1CCCC[C@H]1CSc1cc(Cl)cc(Cl)c1 (racemic),0.28 µM,,,,
CSc1ccc(-c2ccccc2C2CCC(F)CC2C(=O)NCC#N)cc1 (racemic; form 2) [listing 1 of 2 here],,2000,180,> 2700,
N#CCNC(=O)[C@@H]1CCCC[C@H]1c1ccccc1-c1ccc(F)cc1 (racemic),,,,,half-life [6]: 0.75 h; clearance [7]: 3 L/h/kg
N#CCNC(=O)[C@@H]1CCCC[C@H]1CSc1cccc(Br)c1 (mixture of isomers),0.15 µM,,,,
CSc1ccc(-c2ccccc2C2CCC(F)CC2C(=O)NCC#N)cc1 (racemic; form 1) [listing 1 of 2 here],,1600,1500,> 2400,
N#CCNC(=O)[C@@H]1CCCC[C@H]1CSc1nccs1 (racemic),0.49 µM,,,,
N#CCNC(=O)[C@@H]1CCCC[C@H]1CSc1ccc(Cl)cc1Cl (mixture of isomers),0.11 µM,,,,
N#CCNC(=O)[C@@H]1CCCC[C@H]1CSc1nnc(-c2ccncc2)o1 (relative stereo),0.95 µM,,,,
COc1cccc(SC[C@@H]2CCCC[C@H]2C(=O)NCC#N)c1 (racemic),0.37 µM,,,,
N#CCNC(=O)[C@@H]1CCCC[C@@H]1SCc1ccccc1 (racemic),,,,,IC50 (Cathepsin K [3]): 0.28 µM
N#CCNC(=O)[C@@H]1CCCC[C@H]1CSc1nc2ccccc2s1 (racemic),0.2 µM,,,,
N#CCNC(=O)[C@@H]1CCCC[C@H]1CSc1nc2ccccc2o1 (racemic),0.48 µM,,,,
N#CCNC(=O)[C@@H]1CCCC[C@H]1CSc1cc(Cl)c(Cl)cc1Cl (racemic),0.46 µM,,,,
N#CCNC(=O)[C@@H]1CCCC[C@H]1CSc1cccc(Cl)c1 (mixture of isomers),0.2 µM,,,,
N#CCNC(=O)[C@@H]1CCCC[C@H]1SCc1ccccc1 (racemic),,,,,IC50 (Cathepsin K [3]): 0.052 µM
N#CCNC(=O)[C@@H]1CCCC[C@H]1CS(=O)(=O)c1ccc(OC(F)(F)F)cc1 (racemic),,,,,half-life [6]: 0.333 h; clearance [7]: 2.52 L/h/kg
Cc1ccc(SC[C@@H]2CCCC[C@H]2C(=O)NCC#N)cc1 (racemic),0.1 µM,110,180,380,
N#CCNC(=O)C1(NC(=O)c2ccccc2)CCCCC1,,,,,IC50 (Cathepsin K [3]): 0.078 µM
N#CCNC(=O)C1=CCCCC1,,,,,IC50 (Cathepsin K [3]): 3.4 µM

# Further compounds by falling IC50 (Cathepsin K [1]), results first:
IC50 (Cathepsin K [1]),Selectivity ratio [2],Selectivity ratio [4],Selectivity ratio [5],SMILES,other results
0.1 µM,350,120,> 990,N#CCNC(=O)[C@@H]1CCCC[C@H]1CSc1ccc(N)cc1 (mixture of isomers),
0.036 µM,,,,N#CCNC(=O)C1CC(F)(F)CCC1c1ccccc1-c1ccc(F)cc1 (racemic),half-life [10]: 4.5 h; IC50 (Cathepsin K [11]): 0.0092 µM; CL/F [14]: 2.22 L/h/kg; bioavailability [17]: 26%
0.033 µM,71,> 3100,> 3100,N#CCNC(=O)[C@@H]1CCCC[C@H]1CSc1ccc(Br)cc1 (racemic),
0.03 µM,120,35,145,N#CCNC(=O)[C@@H]1CCCC[C@H]1CSc1ccc(F)cc1 (mixture of isomers),
0.03 µM,120,330,> 3400,N#CCNC(=O)[C@@H]1CCCC[C@H]1CSc1ccc(Cl)cc1 (racemic),
0.028 µM,810,960,> 3500,COc1ccc(SC[C@@H]2CCCC[C@H]2C(=O)NCC#N)cc1 (racemic),
0.021 µM,1700,110,880,N#CCNC(=O)[C@@H]1CCCC[C@H]1CSc1ccc(O)cc1 (racemic),
0.017 µM,52,> 5800,> 5800,N#CCNC(=O)[C@@H]1CCCC[C@H]1CSc1ccc(I)cc1 (relative stereo),
0.0071 µM,,,,CSc1ccc(-c2ccccc2[C@H]2CCC(F)(F)C[C@@H]2C(=O)NCC#N)cc1,IC50 (Cathepsin K [11]): 0.0092 µM
0.005 µM,740,1800,2000,CSc1ccc(S(=O)(=O)C[C@@H]2CCCC[C@H]2C(=O)NCC#N)cc1 (mixture of isomers),half-life [6]: 0.0833 h; clearance [7]: 2.28 L/h/kg
0.0042 µM,2200,3200,> 24000,CSc1ccc(SC[C@@H]2CCCC[C@H]2C(=O)NCC#N)cc1 (racemic),
0.0042 µM,,,,CSc1ccc(-c2ccccc2C2CCC(F)CC2C(=O)NCC#N)cc1 (racemic; form 1) [listing 2 of 2 here],half-life [9]: 0.8 h; half-life [10]: 1.5 h; IC50 (Cathepsin K [11]): 0.0037 µM; CL/F [13]: 1.26 L/h/kg; CL/F [14]: 1.5 L/h/kg; bioavailability [15]: 28%; bioavailability [17]: 88%
0.0037 µM,,,,CSc1ccc(-c2ccccc2C2CCC(F)CC2C(=O)NCC#N)cc1 (racemic; form 2) [listing 2 of 2 here],IC50 (Cathepsin K [11]): 0.012 µM
0.0026 µM,2800,> 3800,> 3800,CSc1ccc(-c2ccccc2[C@@H]2CCCC[C@H]2C(=O)NCC#N)cc1 (racemic),half-life [6]: 0.733 h; clearance [7]: 2.1 L/h/kg
0.00058 µM,450,52,> 17000,CSc1ccc(-c2ccccc2C2CCC(Cl)(Cl)CC2C(=O)NCC#N)cc1 (racemic),half-life [10]: 3.1 h; IC50 (Cathepsin K [11]): 0.00059 µM; CL/F [14]: 3.06 L/h/kg; bioavailability [17]: 75%
0.00046 µM,880,1100,> 120000,CSc1ccc(-c2ccccc2C2CCC(F)(F)CC2C(=O)NCC#N)cc1 (racemic),half-life [10]: 3.5 h; IC50 (Cathepsin K [11]): 0.0005 µM; CL/F [14]: 0.9 L/h/kg; bioavailability [17]: 53%
0.00028 µM,780,940,> 36000,CSc1ccc(-c2ccccc2[C@@H]2CCC(F)(F)C[C@H]2C(=O)NCC#N)cc1,bioavailability [8]: 55%; half-life [9]: 8.8 h; half-life [10]: 3.5 h; IC50 (Cathepsin K [11]): 0.00032 µM; CL/F [12]: 0.216 L/h/kg; CL/F [13]: 1.02 L/h/kg; IC50 (Oryctolagus cuniculus): 0.016 µM; CL/F [14]: 0.522 L/h/kg; bioavailability [15]: 78%; half-life [16]: 15 h; bioavailability [17]: 39%
